Measured values reported in ChEMBL document CHEMBL3525950, “Autoinhibition of CYP3A4 leads to important role of CYP2C8 in imatinib metabolism: variability in CYP2C8 activity may alter plasma concentrations and response” (Drug Metab Dispos, 2013).

Experiments:
Cytochrome P450 3A4 [1] = molecular target: T1, Cytochrome P450 3A4 (Homo sapiens, UniProt P08684); assay: Activity of human recombinant CYP3A4 in supersomes assessed as enzyme-mediated drug metabolism at 0.05 to 0.1 uM after 30 mins by LC/MS analysis; format: ADME; conditions: 0.5 h
T1 sequence (P08684 whole entry): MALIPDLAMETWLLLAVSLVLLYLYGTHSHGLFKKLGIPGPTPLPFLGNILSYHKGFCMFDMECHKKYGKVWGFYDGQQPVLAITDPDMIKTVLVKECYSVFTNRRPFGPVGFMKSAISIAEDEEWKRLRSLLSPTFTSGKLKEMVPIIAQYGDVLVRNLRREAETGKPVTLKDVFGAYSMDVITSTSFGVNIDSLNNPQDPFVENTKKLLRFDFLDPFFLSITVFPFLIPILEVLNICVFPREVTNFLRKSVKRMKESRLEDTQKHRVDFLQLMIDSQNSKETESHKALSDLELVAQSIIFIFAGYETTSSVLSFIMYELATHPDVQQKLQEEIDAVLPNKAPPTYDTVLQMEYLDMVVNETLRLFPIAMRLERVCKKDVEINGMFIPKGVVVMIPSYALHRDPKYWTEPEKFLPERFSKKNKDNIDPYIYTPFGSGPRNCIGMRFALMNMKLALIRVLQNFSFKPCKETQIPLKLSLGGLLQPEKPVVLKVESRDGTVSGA
How it was run: (§1)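 Recombinant P450 (CYP1A2 50, CYP2C8 158, CYP2D6 72, CYP3A4 66, CYP3A5 50 pmol/ml; 0.5 mg/ml protein) incubated with 0.1 µM N-DMI, and also 0.05 µM with CYP2C8/3A4/3A5. Run in 0.1 M sodium phosphate pH 7.4 with 1 mM NADPH at 37°C, in triplicate. N-DMI depletion was followed by LC-MS/MS; k_dep was fitted over 0–30 min and CLint = k_dep/[P450].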

CYP2C8 = assay: Fraction unbound in human liver microsomes containing CYP2C8 after 60 mins; format: ADME
Cytochrome P450 2C8 [2] = molecular target: T2, Cytochrome P450 2C8 (Homo sapiens, UniProt P10632); assay: Activity of human recombinant CYP2C8 in supersomes assessed as enzyme-mediated drug metabolism at 0.05 to 0.1 uM after 30 mins by LC/MS analysis; format: ADME; conditions: 0.5 h; how it was run: as §1
T2 sequence (P10632 whole entry): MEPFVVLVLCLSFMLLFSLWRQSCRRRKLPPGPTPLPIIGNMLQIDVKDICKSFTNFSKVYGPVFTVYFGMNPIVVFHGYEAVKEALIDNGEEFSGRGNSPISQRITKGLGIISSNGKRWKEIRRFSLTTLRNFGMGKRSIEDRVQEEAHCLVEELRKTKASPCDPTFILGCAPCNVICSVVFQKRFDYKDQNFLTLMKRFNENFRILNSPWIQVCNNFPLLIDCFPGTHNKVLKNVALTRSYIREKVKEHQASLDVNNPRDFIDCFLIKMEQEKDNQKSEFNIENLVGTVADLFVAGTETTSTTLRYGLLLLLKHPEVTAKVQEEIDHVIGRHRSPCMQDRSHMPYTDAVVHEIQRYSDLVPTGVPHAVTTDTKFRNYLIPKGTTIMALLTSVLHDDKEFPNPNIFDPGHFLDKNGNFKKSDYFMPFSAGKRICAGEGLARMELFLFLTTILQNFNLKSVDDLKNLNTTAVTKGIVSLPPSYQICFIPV

Cytochrome P450 1A2 [3] = molecular target: T3, Cytochrome P450 1A2 (Homo sapiens, UniProt P05177); assay: Activity of human recombinant CYP1A2 in supersomes assessed as enzyme-mediated drug metabolism at 0.05 to 0.1 uM after 30 mins by LC/MS analysis; format: ADME; conditions: 0.5 h; how it was run: as §1
T3 sequence (P05177 whole entry): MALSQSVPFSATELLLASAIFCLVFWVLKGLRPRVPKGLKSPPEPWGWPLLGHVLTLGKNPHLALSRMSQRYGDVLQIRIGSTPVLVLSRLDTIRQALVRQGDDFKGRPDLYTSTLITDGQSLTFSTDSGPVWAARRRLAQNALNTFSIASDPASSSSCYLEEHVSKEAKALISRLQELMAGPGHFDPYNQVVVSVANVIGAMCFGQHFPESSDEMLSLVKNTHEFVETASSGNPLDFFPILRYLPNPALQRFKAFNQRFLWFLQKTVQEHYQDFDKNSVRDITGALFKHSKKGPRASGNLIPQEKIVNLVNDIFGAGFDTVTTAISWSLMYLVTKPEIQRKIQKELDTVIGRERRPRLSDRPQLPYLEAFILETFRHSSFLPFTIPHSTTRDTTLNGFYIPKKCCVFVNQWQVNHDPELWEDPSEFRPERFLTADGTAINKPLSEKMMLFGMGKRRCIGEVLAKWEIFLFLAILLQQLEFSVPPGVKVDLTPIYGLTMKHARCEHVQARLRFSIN

Cytochrome P450 3A5 [4] = molecular target: T4, Cytochrome P450 3A5 (Homo sapiens, UniProt P20815); assay: Activity of human recombinant CYP3A5 in supersomes assessed as enzyme-mediated drug metabolism at 0.05 to 0.1 uM after 30 mins by LC/MS analysis; format: ADME; conditions: 0.5 h; how it was run: as §1
T4 sequence (P20815 whole entry): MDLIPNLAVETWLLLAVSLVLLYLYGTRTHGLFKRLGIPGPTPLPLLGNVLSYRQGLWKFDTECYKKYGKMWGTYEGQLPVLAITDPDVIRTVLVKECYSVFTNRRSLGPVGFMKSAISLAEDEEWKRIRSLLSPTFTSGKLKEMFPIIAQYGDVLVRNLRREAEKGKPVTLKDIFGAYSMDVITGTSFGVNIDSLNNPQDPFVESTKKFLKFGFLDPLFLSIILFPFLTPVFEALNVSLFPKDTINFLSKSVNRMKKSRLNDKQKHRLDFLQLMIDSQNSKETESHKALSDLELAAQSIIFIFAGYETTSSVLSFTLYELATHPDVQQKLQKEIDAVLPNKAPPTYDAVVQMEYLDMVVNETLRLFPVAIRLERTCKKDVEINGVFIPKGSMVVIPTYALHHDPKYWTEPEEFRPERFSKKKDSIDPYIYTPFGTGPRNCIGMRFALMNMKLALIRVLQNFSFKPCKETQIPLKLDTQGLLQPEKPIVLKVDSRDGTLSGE

Cytochrome P450 3A5 [5] = molecular target: T4, Cytochrome P450 3A5; assay: Activity of human recombinant CYP3A5 in supersomes assessed as intrinsic clearance for enzyme-mediated drug metabolism by LC/MS analysis; format: ADME
How it was run: (§2)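 N-DMI formation kinetics: imatinib 0.10–320 µM with CYP2C8 (33 pmol/ml, 4 min), CYP3A4 (13 pmol/ml, 3 min) or CYP3A5 (10 pmol/ml, 30 min), 0.1 mg/ml protein. Run in phosphate pH 7.4 with 1 mM NADPH at 37°C, in triplicate, read by LC-MS/MS. Fits used substrate-inhibition (CYP2C8, CYP3A4) or Michaelis–Menten (CYP3A5) models; CLint = Vmax/Km.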

Cytochrome P450 2D6 [6] = molecular target: T5, Cytochrome P450 2D6 (Homo sapiens, UniProt P10635); assay: Activity of human recombinant CYP2D6 in supersomes assessed as intrinsic clearance for enzyme-mediated drug metabolism by LC/MS analysis
T5 sequence (P10635 whole entry): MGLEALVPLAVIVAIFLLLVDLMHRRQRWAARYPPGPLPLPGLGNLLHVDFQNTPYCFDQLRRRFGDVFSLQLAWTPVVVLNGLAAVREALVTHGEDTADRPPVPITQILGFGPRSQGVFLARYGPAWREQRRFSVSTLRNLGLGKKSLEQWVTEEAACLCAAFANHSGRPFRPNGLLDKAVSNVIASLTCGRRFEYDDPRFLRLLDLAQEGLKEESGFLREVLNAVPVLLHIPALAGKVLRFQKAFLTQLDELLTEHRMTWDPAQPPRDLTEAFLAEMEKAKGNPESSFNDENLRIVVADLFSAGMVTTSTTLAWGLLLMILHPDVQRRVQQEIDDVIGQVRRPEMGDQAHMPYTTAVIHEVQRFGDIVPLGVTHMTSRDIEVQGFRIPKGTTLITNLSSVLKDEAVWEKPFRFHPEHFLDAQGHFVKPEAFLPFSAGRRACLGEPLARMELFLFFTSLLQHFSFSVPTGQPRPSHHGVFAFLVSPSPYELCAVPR

CYP3A5 = assay: Fraction unbound in human liver microsomes containing CYP3A5 after 60 mins; format: ADME
CYP2D6 = assay: Fraction unbound in human liver microsomes containing CYP2D6 after 60 mins; format: ADME
Cytochrome P450 2D6 [7] = molecular target: T5, Cytochrome P450 2D6; assay: Activity of human recombinant CYP2D6 in supersomes assessed as enzyme-mediated drug metabolism at 0.05 to 0.1 uM after 30 mins by LC/MS analysis; format: ADME; conditions: 0.5 h; how it was run: as §1
Cytochrome P450 2C8 [8] = molecular target: T2, Cytochrome P450 2C8; assay: Activity of human recombinant CYP2C8 in supersomes assessed as intrinsic clearance for enzyme-mediated drug metabolism by LC/MS analysis; format: ADME; how it was run: as §2
Cytochrome P450 3A4 [9] = molecular target: T1, Cytochrome P450 3A4; assay: Activity of human recombinant CYP3A4 in supersomes assessed as intrinsic clearance for enzyme-mediated drug metabolism by LC/MS analysis; format: ADME; how it was run: as §2
CYP1A2 = assay: Fraction unbound in human liver microsomes containing CYP1A2 after 60 mins; format: ADME
CYP3A4 = assay: Fraction unbound in human liver microsomes containing CYP3A4 after 60 mins; format: ADME
Cytochrome P450 1A2 [10] = molecular target: T3, Cytochrome P450 1A2; assay: Activity of human recombinant CYP1A2 in supersomes assessed as intrinsic clearance for enzyme-mediated drug metabolism by LC/MS analysis
[11] = Oral bioavailability in chronic myeloid leukemia patient; format: ADME, organism-based; conditions: human, in vivo
[12] = Cmax in chronic myeloid leukemia patient at 400 mg, qd by multiple dose study; format: ADME, organism-based; design: dose 400 mg; conditions: human, in vivo

Compound: CS(=O)(=O)O.Cc1ccc(NC(=O)c2ccc(CN3CCNCC3)cc2)cc1Nc1nccc(-c2cccnc2)n1
- Drug metabolism (Cytochrome P450 3A4 [1]): metabolite_detected
- fraction unbound at 1 h (CYP2C8): 0.8
- Drug metabolism (Cytochrome P450 2C8 [2]): metabolite_detected
- Drug metabolism (Cytochrome P450 1A2 [3]): metabolite_not_detected
- Drug metabolism (Cytochrome P450 3A5 [4]): metabolite_not_detected
- CL (Cytochrome P450 3A5 [5]): 0.09 µL/min
- CL (Cytochrome P450 2D6 [6]): 0.05 µL/min
- fraction unbound at 1 h (CYP3A5): 0.8
- fraction unbound at 1 h (CYP2D6): 0.8
- Drug metabolism (Cytochrome P450 2D6 [7]): metabolite_not_detected
- CL (Cytochrome P450 2C8 [8]): 0.06 µL/min
- CL (Cytochrome P450 3A4 [9]): 0.5 µL/min
- fraction unbound at 1 h (CYP1A2): 0.8
- fraction unbound at 1 h (CYP3A4): 0.8
- CL (Cytochrome P450 1A2 [10]): 0.03 µL/min

Compound: CS(=O)(=O)O.Cc1ccc(NC(=O)c2ccc(CN3CCN(C)CC3)cc2)cc1Nc1nccc(-c2cccnc2)n1 [IMATINIB MESYLATE]
- bioavailability [11]: > 97%
- Cmax [12]: 2200 ng/mL
